Measurements reported in ChEMBL document CHEMBL4477209, “Indole-2-carboxamide-based MmpL3 Inhibitors Show Exceptional Antitubercular Activity in an Animal Model of Tuberculosis Infection” (J Med Chem, 2016).
Converted amounts (≈) assume the structure as drawn. The source made the active and inactive calls. The rule behind the calls is not given here.

How the values were obtained:
[1] = tested on: Mycobacterium tuberculosis H37Rv; assay: Inhibition of MmpL3 in clinical isolates of drug sensitive Mycobacterium tuberculosis H37Rv after 7 to 14 days by alamar blue assay
[2] = tested on: Vero; assay: Cytotoxicity against african green monkey Vero cells; format: cell-based; conditions: Chlorocebus sabaeus
[3] = tested on: Mycobacterium tuberculosis; assay: Inhibition of MmpL3 in clinical isolates of drug sensitive Mycobacterium tuberculosis V4207 after 7 to 14 days by alamar blue assay
[4] = Selectivity index, ratio of IC50 for african green monkey Vero cells to MIC for clinical isolates of Mycobacterium tuberculosis; format: toxicity; conditions: read-out: Selectivity Index
[5] = Oral bioavailability in BALB/c mouse at 100 mg/kg administered for 30 to 120 mins followed by Mycobacterium tuberculosis H37Rv addition to compound treated serum incubated for 7 days by alamar blue reagent based serum inhibition titration assay; format: ADME, organism-based; conditions: in vivo
In short: (§1)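 Six-week-old female BALB/c mice (20 g) given one oral dose as suspension in 0.5% CMC in water; isoniazid 10 mg/kg as positive control, vehicle as negative. Serum collected at 30, 60 and 120 min, pooled from three mice per time point, 2-fold serially diluted. 10^4 CFU H37Rv added per well, 7 days at 37 °C. alamarBlue added for 16−18 h, fluorescence read at Ex544/Em590 and plotted against serum titration.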

[6] = tested on: Mycobacterium tuberculosis; assay: Antimycobacterial activity against Mycobacterium tuberculosis H37Rv grown on serum isolated from 100 mg/kg, po treated BALB/c mouse for 30 to 120 mins assessed as reduction in bacterial growth followed by bacterial addition incubated for 7 days by alamar blue reagent based serum inhibition titration assay; format: functional, organism-based; in short: as §1
[7] = tested on: Mycobacterium tuberculosis; assay: Antimycobacterial activity against Mycobacterium tuberculosis H37Rv grown on serum of 100 mg/kg, po treated BALB/c mouse for 30 to 120 mins assessed as reduction in bacterial growth followed by bacterial addition incubated for 7 days by alamar blue reagent based serum inhibition titration assay; format: functional, organism-based; in short: as §1
[8] = Oral bioavailability in BALB/c mouse at 100 mg/kg administered as single dose for 30 to 120 mins followed by Mycobacterium tuberculosis H37Rv addition to compound treated serum incubated for 7 days by alamar blue reagent based serum inhibition titration assay; format: ADME, organism-based; conditions: in vivo; in short: as §1
[9] = Cmax in BALB/c mouse lung at 100 mg/kg administered via oral gavage after 0.25 to 24 hrs by LC-MS analysis; format: ADME, organism-based; design: dose 100 mg/kg, route oral
In short: (§2)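 Female BALB/c mice (20 g), single oral gavage dose of 100 mg/kg. Cardiac blood and lungs taken at 0, 0.25, 0.5, 1, 2, 4, 8 and 24 h (n = 3 per time point). Plasma separated by centrifugation; lungs bead-beaten in water and supernatant recovered. Drug quantified by LC-MS/MS against an indole-2-carboxamide internal standard. Parameters derived by noncompartmental analysis.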

[10] = AUClast in BALB/c mouse plasma at 100 mg/kg administered via oral gavage after 0.25 to 24 hrs by LC-MS analysis; format: ADME, organism-based; design: dose 100 mg/kg, time 0.25-24 hr, route oral; in short: as §2
[11] = Mean residence time (last) in BALB/c mouse lung at 100 mg/kg administered via oral gavage by LC-MS analysis; format: ADME, organism-based; in short: as §2
[12] = tested on: Mycobacterium tuberculosis; assay: Antimycobacterial activity against Mycobacterium tuberculosis H37Rv infected in BALB/c mouse model assessed as reduction in CFU counts in lung at 100 mg/kg administered daily via oral gavage for 5 days per week measured after 28 days post dosage relative to control; format: functional
In short: (§3)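 Female BALB/c mice, 4-6 weeks old, aerosol-infected with H37Rv (about 10^3 CFU); five mice taken on day 1 for lung implantation CFU. From day 1, 12.5, 25, 50 or 100 mg/kg in 0.5% carboxymethylcellulose by daily oral gavage, 5 days/week. Ethambutol 100 mg/kg as positive control, untreated infected mice as negative, 5 mice per group. Lung homogenates plated on 7H11 selective agar on days 14 and 28.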

[13] = AUClast in BALB/c mouse lung at 100 mg/kg administered via oral gavage after 0.25 to 24 hrs by LC-MS analysis; format: ADME, organism-based; conditions: in vivo; in short: as §2
[14] = AUMClast in BALB/c mouse lung at 100 mg/kg administered via oral gavage after 0.25 to 24 hrs by LC-MS analysis; format: ADME, organism-based; conditions: in vivo; in short: as §2
[15] = AUMClast in BALB/c mouse plasma at 100 mg/kg administered via oral gavage after 0.25 to 24 hrs by LC-MS analysis; format: ADME, organism-based; conditions: in vivo; in short: as §2
[16] = Mean residence time (last) in BALB/c mouse plasma at 100 mg/kg administered via oral gavage by LC-MS analysis; format: ADME, organism-based; in short: as §2
[17] = tested on: Mycobacterium tuberculosis; assay: Antimycobacterial activity against Mycobacterium tuberculosis H37Rv infected in BALB/c mouse model assessed as reduction in CFU counts in lung at 200 mg/kg administered daily via oral gavage for 5 days per week measured after 28 days post dosage relative to control; format: functional
In short: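 Bactericidal-dose model in aerosol-infected BALB/c mice given 25, 50, 100 or 200 mg/kg orally in 0.5% carboxymethylcellulose in water for 4 weeks. Lung CFU compared with the count at treatment initiation; survival also recorded.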

[18] = Tmax in BALB/c mouse lung at 100 mg/kg administered via oral gavage after 0.25 to 24 hrs by LC-MS analysis; format: ADME, organism-based
In short: (§4)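 Female BALB/c mice (20 g) got a single 100 mg/kg oral gavage dose. Three animals were sacrificed per time point at 0, 0.25, 0.5, 1, 2, 4, 8 and 24 h. Cardiac blood was spun at 12 000g, 4 °C for plasma. Lungs were bead-beaten in water and the supernatant taken. Both matrices were quantified by LC-MS/MS with an indole-2-carboxamide internal standard. Parameters came from noncompartmental analysis.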

[19] = Cmax in BALB/c mouse plasma at 100 mg/kg administered via oral gavage after 0.25 to 24 hrs by LC-MS analysis; format: ADME, organism-based; design: dose 100 mg/kg, route oral; in short: as §2
[20] = Tmax in BALB/c mouse plasma at 100 mg/kg administered via oral gavage after 0.25 to 24 hrs by LC-MS analysis; format: ADME, organism-based; in short: as §4
[21] = tested on: Mycobacterium tuberculosis; assay: Antimycobacterial activity against Mycobacterium tuberculosis H37Rv infected in BALB/c mouse model assessed as protection against mouse mortality at 12.5 to 100 mg/kg administered daily via oral gavage for 5 days per week measured after 14 to 28 days post dosage; format: functional, organism-based
[22] = tested on: Mycobacterium tuberculosis; assay: Antimycobacterial activity against Mycobacterium tuberculosis H37Rv infected in BALB/c mouse model assessed as reduction in CFU counts in lung at 100 mg/kg administered daily via oral gavage for 5 days per week measured after 14 days post dosage relative to control; format: functional; in short: as §3

Compound | MIC90 [1] [µM] | other results
CCCCCCCCNC(=O)c1cc2c(Cl)cc(Cl)cc2[nH]1 | > 300 | –
CC1(C)[C@@H]2CC[C@@H](CNC(=O)c3cc4c(Cl)cc(Cl)cc4[nH]3)[C@H]1C2 | 175 (≈ 63.9 µg/mL) | –
O=C(Nc1nc2ccc(OC(F)(F)F)cc2s1)C1CCCCCC1 | > 300 | –
C[C@@H](NC(=O)c1cc2c(F)cc(F)cc2[nH]1)C1CCCCC1 | 13 (≈ 3.98 µg/mL) | –
O=C(NC1CCCCCCC1)c1cc2c(Cl)cc(Cl)cc2[nH]1 | 0.011 (≈ 0.00373 µg/mL) | IC50 [2]: 23.5 to 47 µM; MIC [3]: 11 µM (≈ 3.73 µg/mL); selectivity ratio [4]: 2140 to 4270; Drug uptake [5]: Active; Activity [6]: Active
Cc1ccc2cc(C(=O)NC3CCCCCCC3)[nH]c2c1 | 0.11 (≈ 0.0313 µg/mL) | –
CC(C)=CCC/C(C)=C/CNC(=O)c1cc2c(F)cc(F)cc2[nH]1 | > 192 | –
Cc1cc(C)c2cc(CNC3CCCCCCC3)[nH]c2c1 | 0.31 (≈ 0.0882 µg/mL) | –
CN1C2CCCC1CC(NC(=O)c1cc3c(Cl)cc(Cl)cc3[nH]1)C2 (stereo unspecified) | 10.9 (≈ 3.99 µg/mL) | –
Cc1cc(C)c2cc(CNC(=O)C3CCCCCC3)[nH]c2c1 | 54 (≈ 16.1 µg/mL) | –
Cc1cccc2cc(C(=O)NC3CCCCCC3)[nH]c12 | 30 (≈ 8.11 µg/mL) | –
C[C@@H]1[C@H]2C[C@@H](C[C@H]1NC(=O)c1cc3c(Cl)cc(Cl)cc3[nH]1)C2(C)C | 0.021 (≈ 0.00767 µg/mL) | IC50 [2]: 43.8 µM; MIC [3]: 43 µM (≈ 15.7 µg/mL); selectivity ratio [4]: 2080; Drug uptake [5]: Active; Activity [6]: Active
C[C@@H]1[C@@H](NC(=O)c2cc3c(F)cc(F)cc3[nH]2)C[C@H]2C[C@@H]1C2(C)C | 0.19 (≈ 0.0632 µg/mL) | –
Nc1ccc2[nH]c(C(=O)NC3CCCCCCC3)cc2c1 | 80 (≈ 22.8 µg/mL) | –
O=C(NC12CC3CC(CC(C3)C1)C2)c1cc2ccc(Br)cc2[nH]1 | 0.042 (≈ 0.0157 µg/mL) | –
COc1cc(OC)c2cc(C(=O)NC3CCCCCCC3)[nH]c2c1 | 0.19 (≈ 0.0628 µg/mL) | –
O=C(NC1CCC2(CCCCC2)CC1)c1cc2c(F)cc(F)cc2[nH]1 | 0.003 (≈ 0.00104 µg/mL) | Activity [7]: inactive; Drug uptake [8]: Not Active
COc1cc(OC)c2cc(C(=O)NC3CCCCCC3)[nH]c2c1 | 3.2 (≈ 1.01 µg/mL) | –
O=C(NC1Cc2ccccc2C1)c1cc2c(Cl)cc(Cl)cc2[nH]1 | 0.72 (≈ 0.249 µg/mL) | –
Cc1cc(C)c2[nH]c(C(=O)NC3CCCCCCC3)cc2c1 | 0.21 (≈ 0.0627 µg/mL) | –

Compound | MIC90 [1] [µM] | other results
O=C(NC1CCC2(CCCCC2)CC1)c1cc2c(Cl)cc(Cl)cc2[nH]1 | 0.005 (≈ 0.0019 µg/mL) | Activity [7]: inactive; Drug uptake [8]: Not Active
CCCCCCCNC(=O)c1cc2c(Cl)cc(Cl)cc2[nH]1 | > 300 | –
C[C@@H]1[C@@H](NC(=O)c2cc3c(Cl)cc(Cl)cc3[nH]2)C[C@H]2C[C@@H]1C2(C)C | 0.086 (≈ 0.0314 µg/mL) | –
Cc1cc(C)c2cc(C(=O)NC3CCCCCCC3)[nH]c2c1 | 0.013 (≈ 0.00388 µg/mL) | –
Cc1cc(C)c2[nH]c(C(=O)NC3CCCCCC3)cc2c1 | 3.5 (≈ 0.995 µg/mL) | –
O=C(NC1CCCCCCC1)c1cc2ccc(Br)cc2[nH]1 | 0.09 (≈ 0.0314 µg/mL) | –
CC(C)=CCC/C(C)=C/CNC(=O)c1cc2c(Cl)cc(Cl)cc2[nH]1 | 11 (≈ 4.02 µg/mL) | –
O=C(N[C@@H]1C[C@H]2CC[C@@H]1C2)c1cc2c(Cl)cc(Cl)cc2[nH]1 (relative stereo) | 0.39 (≈ 0.126 µg/mL) | –
CC1(C)CCC(NC(=O)c2cc3c(Cl)cc(Cl)cc3[nH]2)CC1 | – | Cmax [9]: 1300 ng/g; AUC(0-t) [10]: 5620 ng·h/mL; MRT last [11]: 8.3 h; Activity [12]: 1.08 log10CFU; AUClast [13]: 18.1 µg·h/g; AUMClast [14]: 150 hr2.ug/g; AUMClast [15]: 36.4 hr.hr.ug/ml; MRT last [16]: 6.47 h; Activity [17]: inactive; Tmax [18]: 2 h; Cmax [19]: 670 ng/mL; Activity [7]: Active; Tmax [20]: 2 h; Drug uptake [8]: Active; Activity [21]: Active; Activity [22]: 0.45 log10CFU
Cc1cccc2[nH]c(C(=O)NC3CCCCCCC3)cc12 | 0.11 (≈ 0.0313 µg/mL) | –
Cc1ccc2[nH]c(C(=O)NC3CCCCCCC3)cc2c1 | 0.88 (≈ 0.25 µg/mL) | –
Cc1ccc2[nH]c(C(=O)NC3CCCCCC3)cc2c1 | 7.4 (≈ 2 µg/mL) | –
Cc1cccc2[nH]c(C(=O)NC3CCCCCC3)cc12 | 0.93 (≈ 0.251 µg/mL) | –
O=C(NC1Cc2ccccc2C1)c1cc2c(F)cc(F)cc2[nH]1 | 102 (≈ 31.9 µg/mL) | –
CC1(C)[C@H]2CC[C@@]1(C)[C@H](NC(=O)c1cc3c(Cl)cc(Cl)cc3[nH]1)C2 | 0.043 (≈ 0.0157 µg/mL) | –
C[C@@H]1[C@H]2C[C@@H](C[C@H]1NC(=O)c1cc3ccc(Br)cc3[nH]1)C2(C)C | 0.01 (≈ 0.00375 µg/mL) | –
O=C(NC12CC3CC(CC(C3)C1)C2)c1cc2c(Cl)cc(Cl)cc2[nH]1 | 0.011 (≈ 0.004 µg/mL) | Activity [7]: inactive; Drug uptake [8]: Not Active
Cc1cccc2cc(C(=O)NC3CCCCCCC3)[nH]c12 | 3.5 (≈ 0.995 µg/mL) | –
C[C@@H](NC(=O)c1cc2c(Cl)cc(Cl)cc2[nH]1)C1CCCCC1 | 5.9 (≈ 2 µg/mL) | –
Nc1cccc2[nH]c(C(=O)NC3CCCCCCC3)cc12 | 20 (≈ 5.71 µg/mL) | –
